Assay results: ChEMBL document CHEMBL1157464, “1-[(3-Aryloxy-3-aryl)propyl]-1H-imidazoles, new imidazoles with potent activity against Candida albicans and dermatophytes. Synthesis, structure-activity relationship, and molecular modeling studies” (J Med Chem, 2008)
In brackets after ≈: the same amount, converted by molar mass.

Experiments:
Candida parapsilosis = experiment: Antifungal activity against Candida parapsilosis ATCC 22019 at 35 degC after 48 hrs by broth microdilution test; format: functional; settings: Lodderomyces parapsilosis, ATCC 22019, 48 h; for MFC: read-out: MFC; for MIC: read-out: MIC
Outline: (§1)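 Broth microdilution per NCCLS M27-A2. Stocks in 100% DMSO, diluted in RPMI 1640 with 0.165 M MOPS at pH 7.0; final range 0.25–128 µg/mL. Inoculum 1000–5000 cells/mL from SDA subcultures. […] C. parapsilosis ATCC22019 served as QC strain.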

Candida albicans [1] = experiment: Antifungal activity against Candida albicans ATCC 10261 at 35 degC after 48 hrs by broth microdilution test; format: functional; settings: Candida albicans, ATCC 10261, 48 h; for MIC: read-out: MIC; for MIC50: read-out: MIC50; for MIC90: read-out: MIC90; outline: as §1
Candida albicans [2] = experiment: Antifungal activity against Candida albicans ATCC 10261 at 35 degC after 48 to 96 hrs by broth microdilution test; format: functional; settings: for MFC: Candida albicans, ATCC 10261, read-out: MFC
Outline: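 Minimal fungicidal concentration for Candida. […] MFC is the lowest concentration allowing fewer than two colonies (99% killing).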

[3] = Cytotoxicity against human U937 cells assessed as reduction of cell viability after 24 hrs by MTT assay; format: cell-based, U-937
Outline: (§2)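 U937 and K562 cells, from ATCC, plated at 5 × 10^4/mL in phenol-red-free RPMI-1640 with 20% FBS and penicillin/streptomycin. Compounds added 2 h later at 25–100 µg/mL, then 24 h at 37 °C. MTT at 1 mg/mL for 3 h, formazan dissolved in isopropanol with 0.1 N HCl, absorbance read at 570 nm. CC50 is the concentration reducing viability by 50% versus the drug-free control.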

[4] = Cytotoxicity against human K562 cells after assessed as reduction of cell viability 24 hrs by MTT assay; format: cell-based; outline: as §2
[5] = Therapeutic index, ratio of CC50 for human U937 cells to MIC90 for Candida albicans ATCC 10261; format: cell-based, U-937
Outline: (§3)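 Therapeutic index calculated as CC50 in the given cell line divided by MIC90.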

[6] = Therapeutic index, ratio of CC50 for human K562 cells to MIC90 for Candida albicans ATCC 10261; format: cell-based; outline: as §3
Candida albicans [7] = experiment: Antifungal activity against fluconazole-resistant Candida albicans isolated from oropharyngeal or vaginal disease patient after 48 hrs by broth microdilution test; format: functional
Candida albicans [8] = experiment: Antifungal activity against fluconazole-sensitive Candida albicans Fe40 at 35 degC after 48 hrs by broth microdilution test; format: functional; outline: as §1
Arthrodermataceae [9] = experiment: Antifungal activity against dermatophytes at 28 degC after 7 days by broth microdilution test; format: functional; settings: 168 h
Outline: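 Ten clinical isolates (two M. canis, five M. gypseum, three T. mentagrophytes) tested by NCCLS M38-A broth microdilution in MOPS-buffered RPMI 1640, pH 7.0, over 0.25–128 µg/mL. Conidial/hyphal suspension from PDA slants (28 °C, 7 days) adjusted to 65–70% transmittance at OD530, then diluted 1:50.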

Arthrodermataceae [10] = experiment: Antifungal activity against dermatophytes at 28 degC after 5 days by broth microdilution test; settings: for MFC: Arthrodermataceae
Arthrodermataceae [11] = experiment: Antifungal activity against dermatophytes at 28 degC after 48 to 96 hrs by broth microdilution test

| SMILES | MFC (Candida parapsilosis) [µg/mL] | MIC (Candida parapsilosis) [µg/mL] | MIC (Candida albicans [1]) [µg/mL] | MIC50 (Candida albicans [1]) [µg/mL] | MIC90 (Candida albicans [1]) [µg/mL] | MFC50 (Candida albicans [2]) [µg/mL] | MFC90 (Candida albicans [2]) [µg/mL] | MFC (Candida albicans [2]) [µg/mL] | CC50 at 24 h [3] [µM] | CC50 at 24 h [4] [µM] | selectivity ratio [5] | selectivity ratio [6] | MIC (Candida albicans [7]) [µg/mL] | MIC (Candida albicans [8]) [µg/mL] | MIC (Arthrodermataceae [9]) [µg/mL] | MIC50 (Arthrodermataceae [9]) [µg/mL] | MIC90 (Arthrodermataceae [9]) [µg/mL] | MFC90 (Arthrodermataceae [10]) [µg/mL] | MFC (Arthrodermataceae [10]) [µg/mL] | MFC50 (Arthrodermataceae [11]) [µg/mL] |
| --- | --- | --- | --- | --- | --- | --- | --- | --- | --- | --- | --- | --- | --- | --- | --- | --- | --- | --- | --- | --- |
| CC(=O)N1CCN(c2ccc(OCC3COC(Cn4ccnc4)(c4ccc(Cl)cc4Cl)O3)cc2)CC1 (stereo not given) [KETOCONAZOLE] | 0.5 (≈ 0.941 µM) | 0.06 (≈ 0.113 µM) | 5.9 (≈ 11.1 µM) | 4 (≈ 7.53 µM) | 8 (≈ 15.1 µM) | 16 (≈ 30.1 µM) | 32 (≈ 60.2 µM) | 16.3 (≈ 30.7 µM) | 125 | 102 | 15.6 | 12.8 | 20 (≈ 37.6 µM) | 4 (≈ 7.53 µM) | 1.6 (≈ 3.01 µM) | 1 (≈ 1.88 µM) | 2 (≈ 3.76 µM) | 8 (≈ 15.1 µM) | 6.6 (≈ 12.4 µM) | 8 (≈ 15.1 µM) |
| Cc1ccc(OC(CCn2ccnc2)c2ccc(Cl)cc2)cc1 (stereo not given) | 4 (≈ 12.2 µM) | 2 (≈ 6.12 µM) | 3.2 (≈ 9.79 µM) | 2 (≈ 6.12 µM) | 4 (≈ 12.2 µM) | 8 (≈ 24.5 µM) | 16 (≈ 49 µM) | 10 (≈ 30.6 µM) | 325 | 227 | 81.3 | 56.8 | 5.6 (≈ 17.1 µM) | 2 (≈ 6.12 µM) | 4.6 (≈ 14.1 µM) | 4 (≈ 12.2 µM) | 8 (≈ 24.5 µM) | 32 (≈ 97.9 µM) | 28.8 (≈ 88.1 µM) | 32 (≈ 97.9 µM) |
